# Test results published in PubChem BioAssay.
# Values without a mark were called inactive.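 How the source made its calls, unless noted: active means viability at or under a set limit in both replicates, limit being median viability minus 3 SD (cut at about 48% in these data, passing the limit was not always enough); inconclusive means at or under the limit in just one replicate; inactive means at or above the limit in both replicates.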
# Assay: HUVEC growth inhibition – cell-based, human, primary screen (AID 575;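 active means viability at or below 30% in both replicate assays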;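 further: 100% = median of untreated cell wells with 0.1% DMSO on each plate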)
# Conditions: HUVEC proliferation, CellTiter-Glo luminescence, 72 h; at 10 µM; active compounds read low
# Procedure, shortened: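 Test system: primary human umbilical vein endothelial cells; medium: endothelial basal medium with 2% FBS plus growth supplements; dosing: 10 µM compound only; times: 72 h treatment at 37 °C; signal: CTG luminescence; read-out: % viability relative to median vehicle-well signal on each plate; control set: vehicle and MePR control wells; plate: 384-well, collagen-coated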
row,SMILES,viability
1,CCc1ccccc1NC(=O)c1ccoc1C,107%
2,COc1ccccc1NC(=O)NC(N)=O,87.7%
3,Cc1nc(-c2ccccc2)sc1C(N)=O,96.4%
4,CCO/C([O-])=N/c1c[n+](N2CCOCC2)no1,95.9%
5,N#Cc1cnc(SCCc2ccccc2)nc1N,102%
6,CCCC1Cc2c(sc3ncnc(N)c23)CO1 (centres undefined),94.5%
7,Cn1c(=O)c2c(nc(Br)n2CCSc2nnnn2-c2ccccc2)n(C)c1=O,105%
8,CCn1cc(C(=O)NCc2ccco2)c(=O)c2cc(F)c(N3CCN(C(=O)c4ccco4)CC3)cc21,62.4%
9,COc1ccc(C)cc1-n1nnnc1SC/C(O)=C(\C#N)c1nc2ccccc2[nH]1,86.6%
10,Cc1cnc(NC(=O)CSc2nnc(-c3ccccc3)n2Cc2ccccc2)s1,82.5%
11,CCN(CC)CCCNc1oc(-c2cccc(Cl)c2)nc1C#N,74.7%
12,COc1cccc(NC(=O)C2CCCN2C(=O)Nc2cccc(F)c2)c1 (centres undefined),103%
13,CN(C)CCC=C1c2ccccc2CCc2ccccc21,60.6%
14,Cc1ccc(-c2nn[nH]n2)cc1,112%
15,CCn1c(SCC(=O)Nc2ccc3c(c2)OCO3)nnc1-c1cnccn1,93.1%
16,c1ccc(-c2cnc(CSc3ncnc4sccc34)o2)cc1,90.7%
17,CCOC(=O)C1=C[C@]2(CC)CCCN3CCc4c(n1c1ccccc41)[C@@H]32,49.9%
18,NCc1ccc(S(N)(=O)=O)cc1,84.8%
19,COC(=O)c1cc(S(=O)(=O)N2CCOCC2)c(N2CCOCC2)cc1N1CCOCC1,102%
20,CSc1oc(-c2ccccc2)nc1S(=O)(=O)c1ccc(F)cc1,73.2%
21,Cc1c(NC(=O)CCc2ccc(S(=O)(=O)N3CCOCC3)cc2)c(=O)n(-c2ccccc2)n1C,109%
22,CC(C)N(C(=O)N1CCC(c2nc(-c3ccncc3)no2)CC1)C(C)C,105%
23,CCOC(=O)C1(CC)NC(c2cccc(F)c2)C2C(=O)N(CC)C(=O)C21 (centres undefined),96.1%
24,CCCCN1C(=O)C2C(C(=O)Nc3cccc(OC)c3)C3C=CC2(O3)C1C(=O)NC1CCCCC1C (centres undefined),82.7%

# Assay: H69AR cell proliferation blockers – human, duplicate replicates, primary screen (AID 580);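 further: 100% = mean luminescence of untreated wells and 0% = no signal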
# Conditions: H69AR lung tumor cells viability, ATP luminescence, 72 h; at 10 µM; active compounds read low
row,SMILES,viability
1,CN/C(=C/[N+](=O)[O-])NCCSCc1ccc(CN(C)C)o1,94.2%
2,CC1Oc2ccccc2N(CC(=O)NCc2cccs2)C1=O (centres undefined),108%
3,COCCn1c(C)cc(C(=O)COC(=O)c2ccc(N3CCCC3=O)cc2)c1C,92.3%
4,Cc1ccc(S(=O)(=O)N2CCN(C(=O)N3CCOCC3)C2c2ccc(N(C)C)cc2)cc1 (centres undefined),110%
5,C/C(=C\c1ccco1)C1C(C#N)=C(N)OC2=C1C(=O)CC(C)(C)C2 (centres undefined),80.1%
6,CC(=O)SCC(=O)N=c1sc2cc(F)ccc2n1C,93.4%
7,COCCNC(=O)C(c1ccc(C)o1)N(Cc1cccs1)C(=O)c1snc(C(N)=O)c1N (centres undefined),86.4%
8,c1ccc(-c2oc3ncnc(NCCN4CCOCC4)c3c2-c2ccccc2)cc1,73.3%
9,CCOC(=O)C1=C(C)Nc2nc(SCC(=O)OC)nn2C1c1cc(F)cc(F)c1 (centres undefined),92.9%
10,Cc1ccc(-c2nnc3c4ccccc4c(C)nn23)cc1S(=O)(=O)N1CCN(C)CC1,74%
11,CCCCCC#CCC#CCC#CCC#CCCCC(=O)O,93.6%
12,CCn1c(SCC(=O)N2CCN(c3ccc(Cl)cc3)CC2)nc2ccccc2c1=O,78.6%
13,O=C(OC1CCc2ccccc2C1=O)c1ccccc1O (centres undefined),78.6%
14,c1cc2c(cc1Cn1cnnn1)OCO2,105%
15,Cc1cc(C)c(NC(=O)CSc2nnc(-c3ccncc3)n2Cc2ccco2)c(C)c1,97.4%
16,CC1CCCCN1C(=O)Cn1nnc(-c2cccnc2)n1 (centres undefined),103%
17,CCc1ccccc1NC(=O)c1ccoc1C,101%
18,COc1ccccc1NC(=O)NC(N)=O,96.4%
19,Cc1nc(-c2ccccc2)sc1C(N)=O,94.4%
20,CCO/C([O-])=N/c1c[n+](N2CCOCC2)no1,86.7%

row,SMILES,viability
1,N#Cc1cnc(SCCc2ccccc2)nc1N,97.8%
2,CCCC1Cc2c(sc3ncnc(N)c23)CO1 (centres undefined),90.9%
3,Cn1c(=O)c2c(nc(Br)n2CCSc2nnnn2-c2ccccc2)n(C)c1=O,80.4%
4,CCn1cc(C(=O)NCc2ccco2)c(=O)c2cc(F)c(N3CCN(C(=O)c4ccco4)CC3)cc21,58.6%
5,COc1ccc(C)cc1-n1nnnc1SC/C(O)=C(\C#N)c1nc2ccccc2[nH]1,85.2%
6,Cc1cnc(NC(=O)CSc2nnc(-c3ccccc3)n2Cc2ccccc2)s1,90.2%
7,CCN(CC)CCCNc1oc(-c2cccc(Cl)c2)nc1C#N,76.6%
8,COc1cccc(NC(=O)C2CCCN2C(=O)Nc2cccc(F)c2)c1 (centres undefined),103%
9,CN(C)CCC=C1c2ccccc2CCc2ccccc21,82.3%
10,Cc1ccc(-c2nn[nH]n2)cc1,107%
11,CCn1c(SCC(=O)Nc2ccc3c(c2)OCO3)nnc1-c1cnccn1,95.4%
12,c1ccc(-c2cnc(CSc3ncnc4sccc34)o2)cc1,96.9%
13,CCOC(=O)C1=C[C@]2(CC)CCCN3CCc4c(n1c1ccccc41)[C@@H]32,80.1%
14,NCc1ccc(S(N)(=O)=O)cc1,102%
15,COC(=O)c1cc(S(=O)(=O)N2CCOCC2)c(N2CCOCC2)cc1N1CCOCC1,85.5%
16,CSc1oc(-c2ccccc2)nc1S(=O)(=O)c1ccc(F)cc1,82.6%
17,Cc1c(NC(=O)CCc2ccc(S(=O)(=O)N3CCOCC3)cc2)c(=O)n(-c2ccccc2)n1C,100%
18,CC(C)N(C(=O)N1CCC(c2nc(-c3ccncc3)no2)CC1)C(C)C,102%
19,CCOC(=O)C1(CC)NC(c2cccc(F)c2)C2C(=O)N(CC)C(=O)C21 (centres undefined),97.6%
20,CCCCN1C(=O)C2C(C(=O)Nc3cccc(OC)c3)C3C=CC2(O3)C1C(=O)NC1CCCCC1C (centres undefined),82.1%
